# T cruzi repl: inhibitors of intracellular T. cruzi growth, primary screen, luminescence, NIH3T3 host cells; T. cruzi beta-gal in NIH3T3, 90 h; inhibition, % (no concentration beside the values); 300,000 tested, 1.4% active;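 active means mean inhibition across valid replicates above about 55%, limit read from the data; inconclusive means mean below that limit but half or more replicates reach it; inactive means mean below it, under half of replicates reach it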;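 further: signal also drops with host cell toxicity which is not excluded here; 0% = plate median of DMSO wells and 100% = zero luminescence signal; higher percent means less beta-gal luminescence so fewer parasites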
#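 Material: NIH/3T3 host cells with β-galactosidase reporter T. cruzi; Input: 5,000 host fibroblasts per well; Medium: DMEM, 2% fetal bovine serum; Compound: 50 nL DMSO compound solution per well; Schedule: 3 h host attachment, then at least 90 h co-culture; Detection: luminescent β-galactosidase signal after 60 min lysis.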
# GRIN3A LBD mod: binders of NR3A ligand-binding domain, primary screen, biophysical, differential scanning fluorimetry, uHTS. Glutamate receptor ionotropic, NMDA 3A (GRIN3A) ligand-binding domain. NR3A LBD differential scanning fluorimetry, Tm shift; 0% = protein alone, 100% = glycine-bound protein. Tm shift relative to glycine control, % at 25 µM. 340,000 tested, 2.5% active. AID 1259313, 2017;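 active means melting temperature shift of at least 10% of the positive control shift, at one fixed dose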
# Beta cell apopt: inhibitors of cytokine-induced beta cell apoptosis, primary screen, luminescence. INS-1E cytokine-induced death, ATP luminescence, 48 h; percent of positive-control rescue, neutral wells zero. protection from apoptosis, % (concentration not given with the values). 300,000 tested, 0.8% active. AID 435005, 2010;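 active means Every replicate reaches about 75%, or at least half do and their mean reaches it too, limit read from the data; inconclusive means At least half of replicates reach the limit but their mean does not; inactive means Under half of replicates reach the limit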;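 further: 0% = cytokine-treated negative control wells and 100% = positive control rescue; higher means more ATP so stronger rescue from cytokine killing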
# CHOP inh: inhibitors of CHOP promoter induction, primary screen, cell-based, unfolded protein response, luciferase reporter; CHO-K1 CHOP-promoter luciferase, tunicamycin-induced, 15-18 h; inhibition, % at 10 µM; 220,000 tested, 3.8% active;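 active means compounds that reduced the stress-induced luciferase reporter signal by more than about 70% of percent inhibition, limit read from the data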;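 further: 0% = tunicamycin plus vehicle and 100% = wells without tunicamycin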
# CSC inhib: cancer stem cell viability inhibitors, primary screen, luminescence; cancer stem cell-like cells viability; inhibition, % at 7.5 µM; 300,000 tested, 1.1% active; AID 2717, 2010; in the data active means inhibition above about 75%; inconclusive means no clear call, values can overlap the other calls; tested in HMLE shEcad cells
# PREPL inhibitor: PREPL enzyme inhibitors, primary screen, biochemical, fluorescence polarization. recombinant PREPL, fluorescence polarization activity-based probe. inhibition, % at 5.96 µM. 320,000 tested, 0.68% active. AID 2751, 2010; in the data active means inhibition above about 43%;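 further: 0% = enzyme with DMSO and 100% = wells lacking enzyme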
# Target sequence (Q4J6C6 whole entry, looked up): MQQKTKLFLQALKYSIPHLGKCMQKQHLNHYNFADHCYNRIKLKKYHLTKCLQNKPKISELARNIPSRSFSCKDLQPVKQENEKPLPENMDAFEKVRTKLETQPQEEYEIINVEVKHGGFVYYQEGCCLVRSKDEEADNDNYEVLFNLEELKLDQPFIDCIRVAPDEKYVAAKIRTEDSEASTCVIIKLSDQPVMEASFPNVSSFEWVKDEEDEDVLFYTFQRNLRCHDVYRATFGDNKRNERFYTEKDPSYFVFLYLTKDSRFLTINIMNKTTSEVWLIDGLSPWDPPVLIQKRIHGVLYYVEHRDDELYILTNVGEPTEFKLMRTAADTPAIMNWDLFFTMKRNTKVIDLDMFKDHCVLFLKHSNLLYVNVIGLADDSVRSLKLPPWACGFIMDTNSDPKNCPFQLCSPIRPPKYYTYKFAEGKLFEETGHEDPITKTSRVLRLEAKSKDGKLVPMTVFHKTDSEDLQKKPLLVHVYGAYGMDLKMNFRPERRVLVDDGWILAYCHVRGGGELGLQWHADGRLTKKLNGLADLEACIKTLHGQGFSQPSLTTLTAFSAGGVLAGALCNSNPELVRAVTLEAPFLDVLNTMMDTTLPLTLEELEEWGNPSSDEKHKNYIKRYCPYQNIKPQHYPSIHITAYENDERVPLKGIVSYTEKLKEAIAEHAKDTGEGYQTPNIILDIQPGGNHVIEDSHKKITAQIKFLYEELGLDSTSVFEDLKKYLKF
# Active calls of the source: *; ? = inconclusive; / = not tested or not shown. An excerpt weighted towards active compounds, which were near 6.7% of everything screened.
SMILES,T cruzi repl,GRIN3A LBD mod,Beta cell apopt,CHOP inh,CSC inhib,PREPL inhibitor
CCCOc1nc(C)cc(COC)c1C(N)=O,0,0,2,2,-1,2
CCC(=O)NCc1ccc2[nH]c(C)cc2c1,-7,-1,-4,0,-11,7
CC(C)Oc1ccc(CNC(=S)Nc2ccccc2)cc1Cl,-8,-3,-1,/,13,10
COCCN(CCOC)c1nc(-c2ccc(C)cc2)nc2ccccc12,24,-1,5,/,5,14
CC(C)c1ccc(CN(C)CC(O)c2ccccc2)cc1 (centres undefined),22,-3,5,5,10,-24
O=C(CSc1ncnc2c1cnn2-c1ccc(F)cc1)NCc1ccc2c(c1)OCO2,6,0,-5,89*,9,-13
COC(=O)c1ccc(NC(=O)CC(=O)Nc2ccc(C(=O)OC)cc2)cc1,-19,0,0,/,-5,-4
Clc1ccc2c(c1)-c1[nH]ncc1CS2,-3,5,-3,18,1,-5
CCOc1ccc(CCNC(=O)COC(=O)c2nc(Cl)ccc2Cl)cc1OCC,-1,0,-7,/,-14,-4
COc1cc(CN2CCN(c3cccc(C)c3C)CC2)cc(Br)c1O,-10,-4,3,91*,57,-63
COc1ccc(C2/C=C\CN(C(=O)c3ccc(C)cc3)[C@H](Cc3ccccc3)C(=O)N2Cc2ccc(F)cc2)cc1 (some centres undefined),50,-7,78*,-9,29,5
Clc1cccc2c1CCN(Cc1nc(-c3cnccn3)no1)C2,4,1,3,6,-5,-15
COc1ccc(N2CCN(CCCNC(=O)CN3CCN(Cc4ccccc4C)C3=O)CC2)cc1,3,-2,-3,2,-4,20
COC(=O)c1ccc(/C=C/c2c(-c3ccsc3)sc3ccccc23)cc1,-7,-13,-3,/,94*,-8
COc1cc(NC(=O)C2CCC(CNS(=O)(=O)c3csc(C(N)=O)c3)CC2)cc(OC)c1 (centres undefined),-23,-1,3,/,-12,1
COc1ccc(C(=O)NC(=S)N2CC(C)OC(C)C2)cc1OC (centres undefined),-8,12*,-6,-2,-5,4
O=C(Cc1sc(-c2ccccc2)nc1-c1ccccc1)Nc1ccc(Cl)cc1,7,24*,19,-5,5,9
COc1ccc(CC(=O)OCC(=O)N2N=C(c3ccccc3)CC2c2ccc(OC)cc2)cc1 (centres undefined),8,-1,-3,5,-13,6
CC(=O)c1cccc(NC(=O)CSCc2ccc(Br)cc2)c1,-10,23*,-5,13,3,-10
CCCC1CCc2c(c3ccccc3[nH]c2=O)O1 (centres undefined),14,2,6,76*,-7,-2
CC(C)(C)c1ccc(-c2nc(C#N)c(NCCCn3ccnc3)o2)cc1,48,5,-1,18,88*,27
CCC(C)Nc1ccc(NC(C)CC)cc1 (centres undefined),/,0,109*,/,82*,42
COc1ccc(-c2csc(NC(=O)CCN3C(=O)C4CC=CCC4C3=O)n2)cc1OC (centres undefined),28,-2,0,/,/,15
O=C(c1cc(COc2c(F)cccc2F)on1)N1CCC(c2ccccc2Cl)C1 (centres undefined),15,-2,-6,-4,10,-3
COc1cccc(C(=O)N2CCN(Cc3cn[nH]c3-c3ccc(F)cc3F)CC2)c1,-13,-1,-1,13,-8,6
SMILES,T cruzi repl,GRIN3A LBD mod,Beta cell apopt,CHOP inh,CSC inhib,PREPL inhibitor
CC(C)C1OC(c2cccc(NC(=O)c3cccs3)c2)OCC1(C)C (centres undefined),15,-2,8,79*,7,-17
COc1ccc(C(=O)CSc2nnc(CNC(=O)c3ccccc3F)n2C)cc1OC,-13,1,4,/,-5,-1
Cc1ccc(C)c(NC(=O)c2cccc(Oc3ccc([N+](=O)[O-])cc3Cl)c2)c1,55*,-2,-5,42,50,11
Nc1ccc2nc(-c3cc(Cl)c(N)c(Cl)c3)[nH]c2c1,-9,12*,17,-42,4,40
COc1cccc(Nc2nc(-c3cccnc3)cs2)c1,29,-2,-6,/,-4,21
O=C(CSc1nnc(NC(=O)c2c(F)cccc2F)s1)Nc1ccc(F)cc1,-2,1,3,0,5,5
CCN1CCN(c2oc(-c3ccco3)nc2C#N)CC1,17,1,/,-8,-14,-4
O=C(COC(=O)C1CC2C=CC1C2)Nc1cccc(S(=O)(=O)N2CCCCCC2)c1 (centres undefined),-21,-5,4,3,-10,-2
CCn1c2ccc(F)cc2c2nnc(SCCN3CCCCC3)nc21,63*,1,11,/,8,/
CCOc1ccc(NC(=O)Nc2cc(C(C)C)ccc2C)cc1,-9,/,/,93*,/,/
CC(=O)Nc1ccc2nc(NC(=O)CCc3ccccc3)sc2c1,9,22*,-2,-2,-12,7
CCOc1cc(/C=N/Nc2nc(C)cc(=O)[nH]2)ccc1O,-7,0,2,/,-6,20
COc1ccc(NC(=O)CN2CCN(c3ccc(F)cc3)CC2)cc1,-4,-10,-6,/,-10,5
Cc1ccc(Cl)cc1N1CCN(C(=O)CSc2nnc3n2C(C)(C)Cc2ccccc2-3)CC1,24,-2,94*,81*,41,-3
CCOc1ccc(NC(=O)c2ccc(Cl)c(NC(=O)c3ccco3)c2)cc1,7,1,-2,/,-7,-7
CCC(C)C(NC(=O)c1ccccc1NC(=O)c1ccc(OC)cc1)C(=O)NCCCn1ccnc1 (centres undefined),3,-1,8,/,14,4
COc1ccccc1/C=C(/C(=O)OCC(N)=O)c1ccccc1,-8,0,7,11,0,6
CCc1nc2ccccc2c(C(=O)OCC(=O)Nc2ccc(S(=O)(=O)N3CCOCC3)cc2)c1C,22,3,3,74*,5,3
COc1ccc(Cc2nnc(NC(=O)CS(=O)(=O)Cc3ccccc3)s2)cc1,-4,2,-7,/,-12,4
C=C(C)COc1ccc(-c2[nH]ncc2-c2ccc(OC)c(OC)c2)c(O)c1,-1,-1,24,/,92*,1
CC1CN(c2ccc(C(F)(F)F)cc2[N+](=O)[O-])CCN1S(C)(=O)=O (centres undefined),8,14*,-3,24,-10,-7
COc1cc(C(=O)NCc2ccc(-c3nc4ccccc4o3)cc2)cc(OC)c1OC,-3,2,9,71*,-5,-3
CCn1cc(C(=O)NC(=S)Nc2sc3c(c2C(=O)OC)CCCCCC3)cn1,7,-3,2,78*,-7,9
